For experiment [1], the system named is P388. Put plainly: Antitumor activity in P388 cells xenografted mouse at 0.2 mg/kg body weight, ip for 5 days/week relative to control. As to conditions: route intraperitoneal. Format: functional. The method in brief: (§1)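 Mice carried murine P388 lymphocytic leukemia cells implanted intraperitoneally. Treatment was given i.p. daily, 5 days per week. Activity was expressed as % T/C, treated versus control.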

The subject of experiment [2] is KB. Put plainly: Cytotoxicity against human KB cells. Format: functional, cell-based. The method in brief: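 Human oral epidermoid carcinoma (KB) cells were tested following previously established protocols. EC50 values were reported in μM as mean ± SEM from three separate experiments.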
Experiment [3] concerns P388. Put plainly: Antitumor activity in iv dosed mouse implanted with P388 xenografts. The class given is functional, organism-based. The method in brief:
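This was a P388 murine lymphocytic leukemia model in which both the leukemia cells and the treatment were delivered intravenously.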

The subject of experiment [4] is P388. Briefly: Antitumor activity in P388 cells xenografted mouse at 0.4 mg/kg body weight, ip for 5 days/week relative to control. The note with it: route intraperitoneal. Format: functional. The method in brief:
as §1

Activity and EC50 data for twelve molecules are collected here from ChEMBL document CHEMBL1143725, “Alvaradoins E-N, antitumor and cytotoxic anthracenone C-glycosides from the leaves of Alvaradoa haitiensis” (J Nat Prod, 2007).

SMILES strings stand for the structures. Activity calls are given as the source filed them. No cut-off for these calls is given here. Bounds are passed on as bounds.

Broadly, the EC50 is the concentration that produces a half-maximal response. The low end stands for higher potency in that assay, the high end for lower potency in that assay. Turning to `CC(=O)O[C@@H]1O[C@@H]([C@H]2c3cccc(O)c3C(=O)c3c(O)cc(C)cc32)[C@H](O)[C@@H](O)[C@H]1O` [ALVARADOIN E], the Activity in experiment [1] came to 125%. Further, a half-maximal effect in experiment [2] (EC50) was put at 0.05 µM. The result in experiment [3] was inactive.

As for `CC(=O)O[C@H]1O[C@H]([C@@H]2c3cccc(O)c3C(=O)c3c(O)cc(C)cc32)[C@H](O)[C@@H](O)[C@H]1O` [ALVARADOIN F], the EC50 in experiment [2] came out at 0.065 µM. In experiment [4], this molecule came in with an Activity of 115%. Moreover, in experiment [3], the result was inactive. Take `CC(=O)O[C@H]1O[C@H]([C@@H]2c3cccc(O)c3C(=O)c3c(O)cc(C)cc32)[C@H](O)[C@@H](OC(=O)C=C(C)C)[C@H]1O` [ALVARADOIN G]: the 50% effective concentration (EC50) in experiment [2] was determined as 0.65 µM. The molecule `CC(=O)O[C@@H]1O[C@@H]([C@H]2c3cccc(O)c3C(=O)c3c(O)cc(C)cc32)[C@H](O)[C@@H](OC(=O)C=C(C)C)[C@H]1O` [ALVARADOIN H] showed an EC50 in experiment [2] of 1.07 µM.

For `CC(=O)O[C@H]1O[C@H]([C@@]2(O)c3cccc(O)c3C(=O)c3c(O)cc(C)cc32)[C@H](O)[C@@H](OC(=O)C=C(C)C)[C@H]1O` [ALVARADOIN I], in experiment [2], the 50% effective concentration (EC50) worked out at 12.5 µM.

Take `CC(=O)O[C@H]1O[C@H]([C@]2(O)c3cccc(O)c3C(=O)c3c(O)cc(C)cc32)[C@H](O)[C@@H](OC(=O)C=C(C)C)[C@H]1O` [ALVARADOIN J]: the EC50 in experiment [2] is 15.9 µM. The same measure, in the same setting: under `CC(C)=CC(=O)O[C@@H]1[C@H](O)[C@@H](O)[C@@H]([C@@H]2c3cccc(O)c3C(=O)c3c(O)cc(C)cc32)O[C@@H]1O` [ALVARADOIN K] stands 0.27 µM; under `CC(C)=CC(=O)O[C@@H]1[C@H](O)[C@@H](O)[C@@H]([C@H]2c3cccc(O)c3C(=O)c3c(O)cc(C)cc32)O[C@@H]1O` [ALVARADOIN L], 0.59 µM. For the molecule `CC(C)=CC(=O)O[C@@H]1[C@@H](O)[C@@H]([C@H]2c3cccc(O)c3C(=O)c3c(O)cc(C)cc32)O[C@H](O)[C@@H]1O` [ALVARADOIN M], in experiment [2], the 50% effective concentration (EC50) was determined as 0.38 µM. Regarding `CC(=O)O[C@H]1O[C@H]([C@]2(O)c3cccc(O)c3C(=O)c3c(O)cc(C)cc32)[C@H](O)[C@@H](O)[C@H]1O` [ALVARADOIN N], a half-maximal response in experiment [2] (EC50) required 2.94 µM. Same read-out and setting: under `CC[C@@]1(O)C(=O)OCc2c1cc1n(c2=O)Cc2cc3ccccc3nc2-1` [CAMPTOTHECIN] stands 0.0036 µM. Still for that read-out and setting: under `Cc1cc(O)c2c(c1)C(=O)c1cccc(O)c1C2=O` [CHRYSOPHANOL] stands over 20 µM.
